Assay results from different studies.
Lines come from different studies, so protocols differ.
CDK16 with cyclin Y: Cyclin-dependent kinase 16, with cyclin Y (CDK16, Homo sapiens, UniProt Q00536)
CDK16: Cyclin-dependent kinase 16 (CDK16, Homo sapiens, UniProt Q00536)

CC(C)S(=O)(=O)c1ccc2nccc(Nc3ccc4sc(C5CCCC5)nc4c3)c2c1  activity vs control (CDK16 with cyclin Y; enzyme activity; inhibitor; 1 µM): 106%
Cc1ccc(NC(=O)c2ccnc(C(F)(F)F)c2)cc1-c1cc(OCCO)nc(N2CCOCC2)c1  remaining binding (CDK16; binding; 1 µM): 100%
CO[C@@H]1[C@H](N(C)C(=O)c2ccccc2)C[C@H]2O[C@]1(C)n1c3ccccc3c3c4c(c5c6ccccc6n2c5c31)C(=O)NC4  inhibition (CDK16; enzyme activity; inhibitor; 1 µM): 5%
COc1ccc2oc(-c3ccc4nc(N)oc4c3)c/c(=N\c3ccccc3NC(=O)CCN)c2c1  remaining binding (CDK16 with cyclin Y; binding; 1 µM): 107%
N#Cc1ccc(NC(=O)Nc2ccccc2)cc1  remaining binding (CDK16; cell-free assay; competition with immobilised ligand; 25 µM): 68%
COc1ccc2[nH]c3c4[nH]c5ccc(OC)cc5c4c4c(c3c2c1)C(=O)NC4=O  remaining binding (CDK16; binding; 1 µM): 99%
CCCCC(=O)Nc1ccc(-c2ccc3ncn(CCC)c(=O)c3c2)cn1  remaining binding (CDK16; binding; competition with immobilised ligand; 0.5 µM): 90%
Cc1cc(O)c(-c2ccc([C@@H](C)CN(C)C)cc2)c2c1[nH]c(=O)c1sccc12  inhibition (CDK16; enzyme activity; inhibitor; 0.1 µM): -12.9%
C=CC(=O)N1CCC[C@@H](n2nc(-c3ccc(Oc4ccccc4)cc3)c3c(N)ncnc32)C1  inhibition (CDK16; enzyme activity; inhibitor; 1 µM): 10%
